In ChEMBL document CHEMBL1139368, “Pt(II) complexes of a combretastatin A-4 analogous chalcone: effects of conjugation on cytotoxicity, tumor specificity, and long-term tumor growth suppression” (J Med Chem, 2009):
The source made the active and inactive calls. The calls are words filed in the database; no cut-off is given here.

Assays:
[1] = Induction of apoptosis in human WW070327 cells assessed as PARP cleavage at 1 uM after 24 hrs by Western blot analysis; assay type: cell-based; conditions: ww070327, 24 h
Method in brief: (§1)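 Cells treated 24 h at 1 μM, then rinsed in PBS and lysed in RIPA buffer with protease inhibitors. 40 μg protein per lane on SDS–PAGE, blotted to nitrocellulose, blocked in 5% milk/PBST, probed 2 h with mouse monoclonals against caspase-3, PARP and actin (loading control). HRP secondary, ECL detection, compared with untreated control.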

A-427 = test: Cytotoxicity against human A427 cells after 96 hrs by SRB assay; assay type: functional, cell-based; conditions: A-427, 96 h
Method in brief: (§2)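 Monolayer cultures in RPMI 1640 with 10% heat-inactivated FBS and streptomycin/penicillin, 37 °C, 5% CO₂. Cells seeded day 0 at densities giving exponential growth, exposed day 1 to 0.001–10 μM, SRB read day 5 (96 h exposure); surviving cells as percentage of untreated controls, IC₅₀ taken from dose–response curves. Three independent experiments for some compounds, two for others.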

[2] = Inhibition of tubulin polymerization at 3 uM; conditions: TDE = time-dependent effect
Method in brief: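 Commercial fluorescence-based tubulin polymerization kit, run as the manufacturer directs, compounds at 3 μM. Polymerization followed as RFU at excitation 360 nm, emission 465 nm. Three independent experiments.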

A-431 [3] = test: Cytotoxicity against human A431 cells after 96 hrs by SRB assay; assay type: functional, cell-based; conditions: A-431, 96 h; method in brief: as §2
8505C = test: Cytotoxicity against human 8505C cells after 96 hrs by SRB assay; assay type: functional, cell-based; method in brief: as §2
[4] = Cytotoxicity against human H12.1 cells after 96 hrs by SRB assay; assay type: functional, cell-based; method in brief: as §2
[5] = Cytotoxicity against human NCI-H322 cells after 96 hrs by SRB assay; assay type: functional, cell-based; conditions: NCI-H322, 96 h; method in brief: as §2
A253 cell line = test: Suppression of regrowth in human A253 cells at 10 nM treated for 96 hrs and measured over 10 days by SRB assay; assay type: functional, cell-based
Method in brief: (§3)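 SRB regrowth test: cells exposed 96 h to serial dilutions, chosen around IC₉₀, then fixed at once (day 0) or washed drug-free and grown in fresh medium for 2, 4, 6 or 10 days before SRB staining. Three independent experiments.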

HCT-8 = test: Cytotoxicity against human HCT8 cells after 96 hrs by SRB assay; assay type: functional, cell-based; conditions: HCT-8, 96 h; method in brief: as §2
HL-60 [6] = test: Induction of apoptosis in human HL60 cells assessed as processing of procaspase 9 to activated caspase 9 at 10 uM by Western blotting; assay type: functional, cell-based; conditions: TDE = time-dependent effect
Method in brief: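 HL-60 cells at 0.5 × 10⁶/mL, exposed to 10 μM (in 1% DMF/99% PBS) at 37 °C, sampled at 0, 3, 7, 24 and 30 h. Lysed in Tris/NaCl/Triton X-100 buffer pH 7.4, 60 μg protein on 12% SDS–PAGE, PVDF blot, anti-caspase-9 1:10,000, HRP secondary, chemiluminescence. Procaspase-9 (~46 kDa) and cleaved form (~35 kDa) followed.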

A-431 [7] = test: Suppression of regrowth in human A431 cells at 10 nM treated for 96 hrs and measured over 10 days by SRB assay; assay type: functional, cell-based; method in brief: as §3
518A2 [8] = test: Induction of apoptosis in human 518A2 cells at 10 uM after 15 hrs by TUNEL assay; assay type: functional
Method in brief: (§4)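 TUNEL with fluorescein-tagged nucleotides labelling 3'-OH DNA ends, on HL-60 and 518A2 cells exposed to 10 μM for 15 h. Apoptotic cells were counted as green fluorescent spots under fluorescence microscopy and related to total cell number.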

[9] = Cytotoxicity against human 2102EP cells after 96 hrs by SRB assay; assay type: functional, cell-based; method in brief: as §2
[10] = Cytotoxicity against human 1411HP cells after 96 hrs by SRB assay; assay type: functional, cell-based; method in brief: as §2
A2780 [11] = test: Induction of apoptosis in human A2780 cells assessed as PARP cleavage at 1 uM after 24 hrs by Western blot analysis; assay type: functional, cell-based; method in brief: as §1
DLD-1 [12] = test: Induction of apoptosis in human DLD1 cells assessed as PARP cleavage at 1 uM after 24 hrs by Western blot analysis; assay type: functional, cell-based; method in brief: as §1
HT-29 = test: Cytotoxicity against human HT-29 cells after 96 hrs by SRB assay; assay type: functional, cell-based; conditions: HT-29, 96 h; method in brief: as §2
[13] = Cytotoxicity against human A253 cells after 96 hrs by SRB assay; assay type: functional, cell-based; conditions: A253, 96 h; method in brief: as §2
SW480 = test: Cytotoxicity against human SW480 cells after 96 hrs by SRB assay; assay type: functional, cell-based; conditions: SW480, 96 h; method in brief: as §2
BT-474 = test: Cytotoxicity against human BT474 cells after 96 hrs by SRB assay; assay type: functional, cell-based; conditions: BT-474, 96 h; method in brief: as §2
A2780 [14] = test: Induction of apoptosis in human A2780 cells assessed as increase in cleaved/activated form of caspase 3 at 1 uM after 24 hrs by Western blot analysis; assay type: functional, cell-based; method in brief: as §1
DLD-1 [15] = test: Induction of apoptosis in human DLD1 cells assessed as increase in cleaved/activated form of caspase 3 at 1 uM after 24 hrs by Western blot analysis; assay type: functional, cell-based; method in brief: as §1
HCT-116 = test: Cytotoxicity against human HCT116 cells after 96 hrs by SRB assay; assay type: functional, cell-based; conditions: HCT-116, 96 h; method in brief: as §2
A549 = test: Cytotoxicity against human A549 cells after 96 hrs by SRB assay; assay type: functional, cell-based; conditions: A549, 96 h; method in brief: as §2
A2780 [16] = test: Suppression of regrowth in human A2780 cells at 10 nM treated for 96 hrs and measured over 10 days by SRB assay; assay type: functional, cell-based; method in brief: as §3
518A2 [17] = test: Induction of apoptosis in human 518A2 cells assessed as increase in cleaved/activated form of caspase 3 at 1 uM after 24 hrs by Western blot analysis; assay type: functional, cell-based; method in brief: as §1
SW-1736 = test: Cytotoxicity against human SW1736 cells after 96 hrs by SRB assay; assay type: functional, cell-based; conditions: SW-1736, 96 h; method in brief: as §2
MCF7 = test: Cytotoxicity against human MCF7 cells after 96 hrs by SRB assay; assay type: functional, cell-based; conditions: MCF7, 96 h; method in brief: as §2
518A2 [18] = test: Induction of apoptosis in human 518A2 cells assessed as PARP cleavage at 1 uM after 24 hrs by Western blot analysis; assay type: functional, cell-based; method in brief: as §1
FaDu = test: Cytotoxicity against human FADU cells after 96 hrs by SRB assay; assay type: functional, cell-based; method in brief: as §2
A2780 [19] = test: Cytotoxicity against human A2780 cells after 96 hrs by SRB assay; assay type: functional, cell-based; conditions: A2780, 96 h; method in brief: as §2
DLD-1 [20] = test: Cytotoxicity against human DLD1 cells after 96 hrs by SRB assay; assay type: functional, cell-based; conditions: DLD-1, 96 h; method in brief: as §2
HL-60 [21] = test: Induction of apoptosis in human HL60 cells at 10 uM after 15 hrs by TUNEL assay; assay type: functional; method in brief: as §4
[22] = Cytotoxicity against human 518A2 cells after 96 hrs by SRB assay; assay type: functional, cell-based; conditions: 518A2, 96 h; method in brief: as §2
NCI-H358 = test: Cytotoxicity against human NCI-H358 cells after 96 hrs by SRB assay; assay type: functional, cell-based; conditions: NCI-H358, 96 h; method in brief: as §2
[23] = Induction of apoptosis in human WW070327 cells assessed as increase in cleaved/activated form of caspase 3 at 1 uM after 24 hrs by Western blot analysis; assay type: cell-based; conditions: ww070327, 24 h; method in brief: as §1

In the case of COc1ccc(/C=C/C(=O)c2cc(OC)c(OC)c(OC)c2)cc1O, the Activity [1] is reported as “Not Active”, the IC50 (A-427) is reported as 51.2 nM and the Activity [2] is reported as “tde”. It also gave an IC50 (A-431 [3]) of 15 nM, an IC50 (8505C) of 49.7 nM and an IC50 [4] of 33.6 nM. The IC50 [5] was 39 nM, the Activity (A253 cell line) was “Active” and the IC50 (HCT-8) was 56 nM. For the same molecule, the Activity (HL-60 [6]) was “tde”, the Activity (A-431 [7]) was “Active” and the Activity (518A2 [8]) was 50%. The IC50 [9] was 31.4 nM, the IC50 [10] was 142 nM and the Activity (A2780 [11]) was “Active”. For the same molecule, the Activity (DLD-1 [12]) was “Active”, the IC50 (HT-29) was 2600 nM and the IC50 [13] was 22.8 nM. The IC50 (SW480) was 102 nM, the IC50 (BT-474) was 193 nM and the Activity (A2780 [14]) was “Active”. The Activity (DLD-1 [15]) was “Active”, the IC50 (HCT-116) was 25.1 nM and the IC50 (A549) was 67.5 nM. The Activity (A2780 [16]) was “Active”, the Activity (518A2 [17]) was “Active” and the IC50 (SW-1736) was 27.5 nM. For the same molecule, the IC50 (MCF7) was 22.3 nM, the Activity (518A2 [18]) was “Active” and the IC50 (FaDu) was 41 nM. For the same molecule, the IC50 (A2780 [19]) was 15.6 nM, the IC50 (DLD-1 [20]) was 32.3 nM and the Activity (HL-60 [21]) was 40%. The IC50 [22] was 33.6 nM, the IC50 (NCI-H358) was 17.1 nM and the Activity [23] was “Not Active”.
